Measurements published in ChEMBL document CHEMBL1121496, “Metabolism of 6-substituted benzo[a]pyrene derivatives: O-dealkylation and regiospecificity in aromatic hydroxylation” (J Med Chem, 1980).

Tests used:
Format in all cases: functional
[1] = species on record: Rattus norvegicus; test: Rate of O-Dealkylation by liver microsomes in rats induced with 3-MC; Rates are expressed as pmol of product per 30 min per mg of protein
Method in brief: (§1)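 Male Wistar MRC rats (7–8 weeks old) received 3-MC 40 mg/kg ip in olive oil twice daily for 3 days and were fasted for the final 24 h. Liver microsomes were incubated at 0.5 mg protein/mL with substrate (BP in acetone, others in Me₂SO) for 30 min. Phenolic metabolites were read by fluorescence in base against synthetic phenol standards. Each rat was run in duplicate against a heat- or acetone-inactivated blank, and results are reported as mean ± SE.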

[2] = species on record: Rattus norvegicus; test: Rate of O-Dealkylation by liver microsomes in rats induced with PB; Rates are expressed as pmol of product per 30 min per mg of protein
Method in brief: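 Phenobarbital-induced rats: male Wistar MRC, 7–8 weeks, 40 mg/kg ip in saline twice daily for 3 days, fasted 24 h. Liver microsomes were used at 0.5 mg protein/mL. BP ethers were added in Me2SO, and phenolic products were measured by fluorescence of basic solutions against phenol standards. p-Nitroanisole O-demethylase was assayed by a modified Netter–Seidel method. Runs were in duplicate versus heat-inactivated blank; mean ± SE across rats.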

[3] = species on record: Rattus norvegicus; test: Rate of hydroxylation by liver microsomes in rats induced with 3-MC; Rates are expressed as pmol of product per 30 min per mg of protein; method in brief: as §1
[4] = species on record: Rattus norvegicus; test: Rate of hydroxylation by liver microsomes in rats induced with PB; Rates are expressed as pmol of product per 30 min per mg of protein
Method in brief: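 Liver microsomes (two livers pooled) from 7- or 8-week-old male Wistar MRC rats given phenobarbital 40 mg/kg ip in saline twice daily for 3 days, fasted final 24 h. Incubation at 0.5 mg protein/mL, with BP (80 nmol) in acetone or other substrates in Me2SO. Phenolic metabolites were read by fluorescence in base, quantitated against synthetic 3- or 1-phenol standards, in duplicate versus heat-inactivated blank; mean ± SE across rats.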

[5] = species on record: Rattus norvegicus; test: Rate of hydroxylation by lung microsomes in rats induced with 3-MC; Rates are expressed as pmol of product per 30 min per mg of protein
Method in brief: (§2)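 For lung microsomes from 3-MC-induced rats, the dose was 40 mg/kg ip in olive oil, given twice daily for 3 days, followed by a 24 h fast. Incubation used 1.0 mg microsomal protein/mL, with BP added in acetone and derivatives in Me₂SO. Base-extractable phenols were measured by fluorescence and quantitated with synthetic hydroxy-BP standards. Duplicates were corrected against inactivated-microsome blanks, and results are given as mean ± SE across individual rats.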

[6] = species on record: Rattus norvegicus; test: Rate of hydroxylation by lung microsomes in rats induced with PB; Rates are expressed as pmol of product per 30 min per mg of protein
Method in brief: (§3)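 Rats were pretreated with phenobarbital, 40 mg/kg ip in saline, twice daily for 3 days, and fasted the last 24 h. Lung microsomes were incubated at 1.0 mg protein/mL with substrate in acetone (BP) or Me₂SO. Product formed over 30 min was measured as fluorescence of phenolic metabolites in basic solution against synthetic phenol standards. Determinations were made in duplicate versus a heat-inactivated blank, and results are reported as mean ± SE.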

[7] = species on record: Rattus norvegicus; test: Rate of 3-hydroxylation by lung microsomes in rats induced with 3-MC; Rates are expressed as pmol of product per 30 min per mg of protein
Method in brief: (§4)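 Microsomes from lungs (two rats pooled) of 7- or 8-week-old male Wistar MRC rats dosed ip twice daily for 3 days with 3-MC 40 mg/kg in olive oil or phenobarbital 40 mg/kg in saline, then fasted 24 h. Incubation at 1.0 mg protein/mL. BP was added in acetone, other substrates in Me2SO. Base-extracted phenols were read by fluorescence against synthetic phenol standards, in duplicate versus heat-inactivated blank; mean ± SE across rats.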

[8] = species on record: Rattus norvegicus; test: Rate of 3-hydroxylation by lung microsomes in rats induced with PB; Rates are expressed as pmol of product per 30 min per mg of protein; method in brief: as §4
[9] = species on record: Rattus norvegicus; test: Rate of O-Dealkylation by lung microsomes in rats induced with 3-MC; Rates are expressed as pmol of product per 30 min per mg of protein; method in brief: as §2
[10] = species on record: Rattus norvegicus; test: Rate of O-Dealkylation by lung microsomes in rats induced with PB; Rates are expressed as pmol of product per 30 min per mg of protein; method in brief: as §3

Compound | Rate (pmol/30 min/mg protein) [1] | Rate (pmol/30 min/mg protein) [3] | Rate (pmol/30 min/mg protein) [5] | other results
COc1ccc([N+](=O)[O-])cc1 | 229000 |  |  | Rate (pmol/30 min/mg protein) [2]: 103000
COc1c2ccccc2c2ccc3cccc4ccc1c2c43 |  | 9010 | 576 | Rate (pmol/30 min/mg protein) [4]: 1980; Rate (pmol/30 min/mg protein) [6]: 69
COCc1c2ccccc2c2ccc3cccc4ccc1c2c43 |  | 7040 | 654 | 
OCc1c2ccccc2c2ccc3cccc4ccc1c2c43 |  | 1510 | 182 | 
c1ccc2c(c1)cc1ccc3cccc4ccc2c1c34 |  | 5810 |  | Rate [7]: 618 pM; Rate [8]: 49 pM; Rate (pmol/30 min/mg protein) [4]: 1160
CCOc1ccc2ccc3c(OCC)c4ccccc4c4ccc1c2c34 | 3360 |  |  | Rate (pmol/30 min/mg protein) [2]: 2850; Rate (pmol/30 min/mg protein) [9]: 156; Rate (pmol/30 min/mg protein) [10]: 48
COc1ccc2ccc3c4ccccc4c(OC)c4ccc1c2c43 | 1250 |  |  | 
COc1ccc2ccc3c(OC)c4ccccc4c4ccc1c2c34 |  | 5700 |  | 
CCCOc1ccc2ccc3c(OCCC)c4ccccc4c4ccc1c2c34 | 818 |  |  | 
